Experimental data taken from ChEMBL document CHEMBL1158358, “Synthesis, antimicrobial and cytotoxic activities of some 5-arylidene-4-thioxo-thiazolidine-2-ones” (Eur J Med Chem, 2009).
Values after ≈ are worked out from the molar mass of the structure shown.

Key:
Assay type in all cases: functional
[1] = test system: Candida albicans; assay: Antimicrobial activity against Candida albicans UFPEDA 1007 at 300 ug/disk after 48 hrs by disk diffusion method; conditions: UFPEDA 1007, 48 h, read-out: IZ
Method in brief: (§1)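 Preliminary screen by disk diffusion. Paper disks (6 mm) holding 300 µg of compound were placed on agar plates inoculated with a standardized microbial suspension. DMSO-only disks served as negative controls. A mean inhibition zone below 7 mm was scored as no sensitivity. Values are means, n = 3.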

[2] = test system: Micrococcus luteus; assay: Antimicrobial activity against Micrococcus luteus UFPEDA 06 at 300 ug/disk after 24 hrs by disk diffusion method; conditions: UFPEDA 06, 24 h, read-out: IZ; method in brief: as §1
[3] = test system: Micrococcus luteus; assay: Antimicrobial activity against Micrococcus luteus UFPEDA 06 after 20 hrs by twofold serial dilution technique; conditions: UFPEDA 06, 20 h
Method in brief: (§2)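 MIC was determined by twofold serial dilution. Bacteria were tested in plates at 10⁵ CFU/plate and read after 20 h. C. albicans was tested in tubes at 10³ CFU/tube and read after 48 h. All incubations were at 35 °C. Medium plus DMSO served as the negative control.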

[4] = test system: Enterococcus faecalis; assay: Antimicrobial activity against Enterococcus faecalis UFPEDA 138 at 300 ug/disk after 24 hrs by disk diffusion method; conditions: UFPEDA 138, 24 h, read-out: IZ; method in brief: as §1
[5] = test system: Staphylococcus aureus; assay: Antimicrobial activity against Staphylococcus aureus UFPEDA 01 after 20 hrs by twofold serial dilution technique; conditions: UFPEDA 01, 20 h
Method in brief: (§3)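 Twofold serial dilution MIC in agar plates against Gram-positive strains and multidrug-resistant clinical isolates. Inoculum applied was 10⁵ CFU/plate. Plates with culture medium plus DMSO served as negative control. MIC was read after incubation at 35 °C for 20 h.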

[6] = test system: Staphylococcus aureus; assay: Antimicrobial activity against multidrug-resistant Staphylococcus aureus H.C. 20794 isolate after 20 hrs by twofold serial dilution technique; conditions: H.C. 20794, 20 h; method in brief: as §3
[7] = test system: Pseudomonas aeruginosa; assay: Antimicrobial activity against Pseudomonas aeruginosa UFPEDA 39 at 300 ug/disk after 24 hrs by disk diffusion method; conditions: UFPEDA 39, 24 h, read-out: IZ; method in brief: as §1
[8] = test system: Staphylococcus aureus; assay: Antimicrobial activity against Staphylococcus aureus UFPEDA 01 at 300 ug/disk after 24 hrs by disk diffusion method; conditions: UFPEDA 01, 24 h, read-out: IZ; method in brief: as §1
[9] = test system: Candida albicans; assay: Antimicrobial activity against Candida albicans UFPEDA 1007 after 48 hrs by twofold serial dilution technique; conditions: UFPEDA 1007, 48 h; method in brief: as §2
[10] = test system: Bacillus subtilis; assay: Antimicrobial activity against Bacillus subtilis UFPEDA 16 at 300 ug/disk after 24 hrs by disk diffusion method; conditions: UFPEDA 16, 24 h, read-out: IZ; method in brief: as §1
[11] = test system: Staphylococcus aureus; assay: Antimicrobial activity against multidrug-resistant Staphylococcus aureus H.C. 20489 isolate after 20 hrs by twofold serial dilution technique; conditions: H.C. 20489, 20 h; method in brief: as §3
[12] = test system: Staphylococcus aureus; assay: Antimicrobial activity against multidrug-resistant Staphylococcus aureus H.C. 21141 isolate after 20 hrs by twofold serial dilution technique; conditions: H.C. 21141, 20 h; method in brief: as §3
[13] = test system: Staphylococcus aureus; assay: Antimicrobial activity against multidrug-resistant Staphylococcus aureus H.C. 21036 isolate after 20 hrs by twofold serial dilution technique; conditions: H.C. 21036, 20 h; method in brief: as §3
[14] = test system: Enterococcus faecalis; assay: Antimicrobial activity against multidrug-resistant Enterococcus faecalis H.C. 24962 isolate after 20 hrs by twofold serial dilution technique; conditions: H.C. 24962, 20 h; method in brief: as §3
[15] = test system: Staphylococcus; assay: Antimicrobial activity against coagulase-negative Staphylococcus H.A.M. 278 isolate after 20 hrs by twofold serial dilution technique; conditions: H.A.M. 278, 20 h; method in brief: as §2
[16] = test system: Enterococcus faecalis; assay: Antimicrobial activity against multidrug-resistant Enterococcus faecalis H.C. 21752 isolate after 20 hrs by twofold serial dilution technique; conditions: H.C. 21752, 20 h; method in brief: as §3
[17] = test system: Staphylococcus aureus; assay: Antimicrobial activity against multidrug-resistant Staphylococcus aureus H.C. 20981 isolate after 20 hrs by twofold serial dilution technique; conditions: H.C. 20981, 20 h; method in brief: as §3
[18] = test system: Enterococcus faecalis; assay: Antimicrobial activity against multidrug-resistant Enterococcus faecalis H.C. 24708 isolate after 20 hrs by twofold serial dilution technique; conditions: H.C. 24708, 20 h; method in brief: as §3
[19] = test system: Serratia marcescens; assay: Antimicrobial activity against Serratia marcescens UFPEDA 398 at 300 ug/disk after 24 hrs by disk diffusion method; conditions: UFPEDA 398, 24 h, read-out: IZ; method in brief: as §1
[20] = test system: Enterococcus faecalis; assay: Antimicrobial activity against Enterococcus faecalis UFPEDA 138 after 20 hrs by twofold serial dilution technique; conditions: UFPEDA 138, 20 h; method in brief: as §2
[21] = test system: Enterococcus faecalis; assay: Antimicrobial activity against multidrug-resistant Enterococcus faecalis H.C. 21944 isolate after 20 hrs by twofold serial dilution technique; conditions: H.C. 21944, 20 h; method in brief: as §3
[22] = test system: Staphylococcus aureus; assay: Antimicrobial activity against multidrug-resistant Staphylococcus aureus H.C. 20905 isolate after 20 hrs by twofold serial dilution technique; conditions: H.C. 20905, 20 h; method in brief: as §3
[23] = test system: Bacillus subtilis; assay: Antimicrobial activity against Bacillus subtilis UFPEDA 16 after 20 hrs by twofold serial dilution technique; conditions: UFPEDA 16, 20 h; method in brief: as §2
[24] = test system: Mycolicibacterium smegmatis; assay: Antimicrobial activity against Mycobacterium smegmatis UFPEDA 71 at 300 ug/disk after 24 hrs by disk diffusion method; conditions: UFPEDA 71, 24 h, read-out: IZ; method in brief: as §1
[25] = test system: Escherichia coli; assay: Antimicrobial activity against Escherichia coli UFPEDA 224 at 300 ug/disk after 24 hrs by disk diffusion method; conditions: UFPEDA 224, 24 h, read-out: IZ; method in brief: as §1
[26] = test system: Staphylococcus; assay: Antimicrobial activity against coagulase-negative Staphylococcus H.A.M. 338 isolate after 20 hrs by twofold serial dilution technique; conditions: H.A.M. 338, 20 h; method in brief: as §2
[27] = test system: Mycolicibacterium smegmatis; assay: Antimicrobial activity against Mycobacterium smegmatis UFPEDA 71 after 20 hrs by twofold serial dilution technique; conditions: UFPEDA 71, 20 h; method in brief: as §2
[28] = test system: NCI-H292; assay: Cytotoxicity against human NCI-H292 cells at 10 ug/mL after 72 hrs by MTT assay; conditions: NCI-H292, 72 h, read-out: GI
Method in brief: (§4)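 MTT antiproliferative assay. Cells were diluted to 10⁵ cells/mL in 96-well plates and preincubated for 24 h at 37 °C in humid 5% CO₂. Compounds or vincristine (reference) were then added. Formazan was dissolved and OD read at 540 nm, compared with medium-only control cells. Run in triplicate.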

[29] = test system: NCI-H292; assay: Cytotoxicity against human NCI-H292 cells at 5 ug/mL after 72 hrs by MTT assay; conditions: NCI-H292, 72 h, read-out: GI; method in brief: as §4
[30] = test system: NCI-H292; assay: Cytotoxicity against human NCI-H292 cells at 2.5 ug/mL after 72 hrs by MTT assay; conditions: NCI-H292, 72 h, read-out: GI; method in brief: as §4
[31] = test system: HEp-2; assay: Cytotoxicity against human Hep2 cells at 10 ug/mL after 72 hrs by MTT assay; conditions: HEp-2, 72 h, read-out: GI; method in brief: as §4
[32] = test system: HEp-2; assay: Cytotoxicity against human Hep2 cells at 5 ug/mL after 72 hrs by MTT assay; conditions: HEp-2, 72 h, read-out: GI; method in brief: as §4
[33] = test system: HEp-2; assay: Cytotoxicity against human Hep2 cells at 1.25 ug/mL after 72 hrs by MTT assay; conditions: HEp-2, 72 h, read-out: GI; method in brief: as §4
[34] = test system: NCI-H292; assay: Cytotoxicity against human NCI-H292 cells at 1.25 ug/mL after 72 hrs by MTT assay; conditions: NCI-H292, 72 h, read-out: GI; method in brief: as §4

Structure (SMILES)	zone of inhibition at 300 µg/disc [1]	zone of inhibition at 300 µg/disc [2]	MIC [3]	zone of inhibition at 300 µg/disc [4]	MIC [5]	MIC [6]	zone of inhibition at 300 µg/disc [7]	zone of inhibition at 300 µg/disc [8]	MIC [9]	zone of inhibition at 300 µg/disc [10]	MIC [11]	MIC [12]	MIC [13]	MIC [14]	MIC [15]	MIC [16]	MIC [17]	MIC [18]	zone of inhibition at 300 µg/disc [19]	MIC [20]	other results
O=C1NC(=S)CS1	19 mm	26 mm	4 µg/mL (≈ 30 µM)	22 mm	8 µg/mL (≈ 60.1 µM)	32 µg/mL (≈ 240 µM)	< 7 mm	19 mm	8 µg/mL (≈ 60.1 µM)	21 mm	64 µg/mL (≈ 480 µM)	32 µg/mL (≈ 240 µM)	32 µg/mL (≈ 240 µM)	32 µg/mL (≈ 240 µM)	64 µg/mL (≈ 480 µM)	32 µg/mL (≈ 240 µM)	32 µg/mL (≈ 240 µM)	32 µg/mL (≈ 240 µM)	< 7 mm	64 µg/mL (≈ 480 µM)	MIC [21]: 32 µg/mL (≈ 240 µM); MIC [22]: 32 µg/mL (≈ 240 µM); MIC [23]: 4 µg/mL (≈ 30 µM); zone of inhibition at 300 µg/disc [24]: 18 mm; zone of inhibition at 300 µg/disc [25]: < 7 mm; MIC [26]: 64 µg/mL (≈ 480 µM); MIC [27]: 32 µg/mL (≈ 240 µM)
O=C1NC(=S)/C(=C/c2ccc(Cl)cc2)S1	12 mm	25 mm	32 µg/mL (≈ 125 µM)	17 mm	4 µg/mL (≈ 15.6 µM)	2 µg/mL (≈ 7.82 µM)	< 7 mm	27 mm	64 µg/mL (≈ 250 µM)	22 mm	2 µg/mL (≈ 7.82 µM)	8 µg/mL (≈ 31.3 µM)	2 µg/mL (≈ 7.82 µM)	16 µg/mL (≈ 62.6 µM)	4 µg/mL (≈ 15.6 µM)	16 µg/mL (≈ 62.6 µM)	2 µg/mL (≈ 7.82 µM)	16 µg/mL (≈ 62.6 µM)	< 7 mm	32 µg/mL (≈ 125 µM)	inhibition of growth at 10 µg/mL [28]: 41.4%; inhibition of growth at 5 µg/mL [29]: 35.8%; inhibition of growth at 2.5 µg/mL [30]: 28.6%; inhibition of growth at 10 µg/mL [31]: 22.2%; inhibition of growth at 5 µg/mL [32]: 16.1%; inhibition of growth at 1.25 µg/mL [33]: 0.92%; inhibition of growth at 1.25 µg/mL [34]: 10%; MIC [21]: 16 µg/mL (≈ 62.6 µM); MIC [22]: 2 µg/mL (≈ 7.82 µM); MIC [23]: 16 µg/mL (≈ 62.6 µM); zone of inhibition at 300 µg/disc [24]: 20 mm; zone of inhibition at 300 µg/disc [25]: < 7 mm; MIC [26]: 4 µg/mL (≈ 15.6 µM); MIC [27]: 32 µg/mL (≈ 125 µM)
